The source made the active and inactive calls.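 How the source made its calls, unless noted: active means Her2 level under about 52% in both replicate screens, with viability over 70% of control (limit read from the data); inconclusive means Her2 under the limit in one screen only, or viability under 70%; inactive means Her2 level above the set limit.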

Consider 15 compounds from PubChem BioAssay.

Test [1] in a line: Her2 expression decrease, cell viability multiplex – SKBR3 breast tumor cells, AlphaScreen, ATP viability, primary screen (AID 461).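 On Her2 level: lower value means less Her2 protein in the cells.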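 On viability: percent of carrier control wells set as 100% viability.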 The following applies: SKBR3 Her2 protein level, 18-24 h, measured here: SKBR3 viability, ATP luminescence, at 10 µM. (In Alpha technology, singlet oxygen from a donor bead excites a nearby acceptor bead.)
In test [2] the target is Receptor tyrosine-protein kinase erbB-2 (Homo sapiens) (UniProt P04626). The test is described as above. The following applies: 18-24 h, at 10 µM, stronger effect = lower value.
Chain of Receptor tyrosine-protein kinase erbB-2 (Homo sapiens) (P04626 whole entry, looked up): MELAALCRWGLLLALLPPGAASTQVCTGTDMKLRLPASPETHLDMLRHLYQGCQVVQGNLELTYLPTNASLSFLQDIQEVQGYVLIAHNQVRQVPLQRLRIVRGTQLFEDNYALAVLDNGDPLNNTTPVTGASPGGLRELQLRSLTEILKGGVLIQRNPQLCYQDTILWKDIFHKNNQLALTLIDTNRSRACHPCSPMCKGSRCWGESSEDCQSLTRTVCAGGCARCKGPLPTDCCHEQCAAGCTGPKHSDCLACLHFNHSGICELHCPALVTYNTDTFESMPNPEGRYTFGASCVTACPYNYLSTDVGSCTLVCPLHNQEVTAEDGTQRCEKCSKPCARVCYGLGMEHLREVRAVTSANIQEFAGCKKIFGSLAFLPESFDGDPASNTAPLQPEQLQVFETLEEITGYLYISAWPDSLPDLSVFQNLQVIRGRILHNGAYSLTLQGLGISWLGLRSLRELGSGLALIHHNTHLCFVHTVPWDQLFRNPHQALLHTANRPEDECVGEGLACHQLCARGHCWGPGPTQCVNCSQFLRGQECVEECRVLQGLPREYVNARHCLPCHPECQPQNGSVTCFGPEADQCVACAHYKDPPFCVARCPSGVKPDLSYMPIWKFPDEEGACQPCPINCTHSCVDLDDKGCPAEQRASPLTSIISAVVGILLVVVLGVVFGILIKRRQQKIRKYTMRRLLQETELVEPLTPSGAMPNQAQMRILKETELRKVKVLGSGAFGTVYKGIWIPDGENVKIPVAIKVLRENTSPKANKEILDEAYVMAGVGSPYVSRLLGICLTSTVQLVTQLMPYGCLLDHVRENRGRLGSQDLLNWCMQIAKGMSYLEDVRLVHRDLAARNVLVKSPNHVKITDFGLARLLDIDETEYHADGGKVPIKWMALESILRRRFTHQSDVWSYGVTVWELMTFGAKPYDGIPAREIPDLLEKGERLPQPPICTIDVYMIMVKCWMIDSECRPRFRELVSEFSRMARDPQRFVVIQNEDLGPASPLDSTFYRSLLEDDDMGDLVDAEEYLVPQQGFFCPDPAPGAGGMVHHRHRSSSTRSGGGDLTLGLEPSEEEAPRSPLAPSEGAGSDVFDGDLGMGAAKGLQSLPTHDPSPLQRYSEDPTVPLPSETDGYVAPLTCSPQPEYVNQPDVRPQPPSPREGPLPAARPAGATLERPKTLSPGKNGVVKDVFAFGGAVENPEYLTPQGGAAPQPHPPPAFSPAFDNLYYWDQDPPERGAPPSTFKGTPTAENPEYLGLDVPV
Test [3] is described as follows: reduced viability of SK-BR-3 breast cancer cells – cell-based, 24 h, human, pilot screen (AID 572;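 active means viability at or below 10% of carrier control in both of two separate runs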;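 further: compound exposure lasted between 18 and 24 h rather than exactly 24 h; 100% = carrier-treated control wells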). The following applies: SK-BR-3 viability, CellTiter-Glo luminescence, at 10 µM, stronger effect = lower value.
A short description of test [4]: HUVEC growth inhibition – cell-based, human, primary screen (AID 575;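 active means viability at or below 30% in both replicate assays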;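 further: 100% = median of untreated cell wells with 0.1% DMSO on each plate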). The following applies: HUVEC proliferation, CellTiter-Glo luminescence, 72 h; at 10 µM; stronger effect = lower value. In outline: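 Test system: primary human umbilical vein endothelial cells. Quantity: 1250 cells/well. Compound: single 10 µM dose, 0.1% DMSO, from 5x medium stock. Timing: 72 h treatment at 37 °C. Detection: ATP-based CellTiter-Glo luminescent read. Benchmarks: vehicle and MePR control wells. Format: 384-well plates coated with collagen.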
On the technique in general: Cellular ATP, detected with luciferase, serves as a proxy for viable cell number.

Test [5] in a line: H69AR cell proliferation blockers – human, duplicate replicates, primary screen (AID 580;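 active means viability at or under a set limit in both replicates, limit being median viability minus 3 SD, cut at about 48% in these data, passing the limit was not always enough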;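 further: 100% = mean luminescence of untreated wells and 0% = no signal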). The following applies: H69AR lung tumor cells viability, ATP luminescence, 72 h; at 10 µM; stronger effect = lower value.
A short description of test [6]: MRP1 drug-resistance reversers in H69AR cells – cell-based, doxorubicin co-treatment, pilot screen (AID 601;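 active means viability loss from added drug above about 55%, and viability with drug at most 40%, in both replicates, limit read from the data, passing the limit was not always enough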). The following applies: CellTiter-Glo, 72 h, at 10 µM; for differential viability (reversal): stronger effect = higher value.
Test [7] can be described thus: yeast transport mutant growth inhibition pilot in 384-well plates, post-Golgi transport modulator project (AID 636; in the data active means inhibition above about 31%). The note with it: absorbance 615 nm, about 18 h, stronger effect = higher value.
The nature of test [8]: growth suppression of yeast trafficking mutant, preliminary HTS, modulators of trafficking downstream of Golgi apparatus project, 1536-format plate, OD 615 nm (AID 637; in the data active means inhibition above about 30%). The note with it: yeast transport mutant growth, absorbance 615 nm, 18 h; stronger effect = higher value.
[9] abbreviates: H69AR cells + 2 uM doxorubicin, measured here: viability with 2 uM doxorubicin, stronger effect = lower value.
The mark [10] stands for this setting: H69AR cells, compound alone cytotoxicity.

Broadly, the viability is a read-out of living cells in per cent, often relative to untreated cells. The inhibition is the change of the read-out against control, counted positive when it falls. Turning to `CCOC(=O)c1sc(NC(=O)CNC(=O)Cn2cnc3sc(C)c(C)c3c2=O)nc1C`, the viability in test [1] was 94%; in test [3], 94% (inactive); in test [4], 93.4% (inactive); in test [5], 104% (inactive); in test [6] (setting [9]) it was 96.7%; in test [6] (setting [10]), 104%. For the same compound, the Her2 level in test [2] was 88.5% (inactive). For the same compound, in test [6] (H69AR cells + 2 uM doxorubicin), the differential viability (reversal) is 7.01% (inactive). Also, the inhibition in test [7] is 1.18% (inactive); in test [8] it was 2.26% (inactive).
As for `O=C(CCSc1nnc(-c2ccncc2)o1)Nc1ccccc1`, the viability in test [1] is 90.5%; in test [3], 90.5% (inactive); in test [4], 108% (inactive); in test [5], 100% (inactive); in test [6] (setting [9]) it was 89.8%; in test [6] (setting [10]), 100%. Besides, the Her2 level in test [2] was 80.5% (inactive). In test [6] (H69AR cells + 2 uM doxorubicin), the differential viability (reversal) was 10.3% (inactive). The inhibition is -0.79% (inactive) in test [7] and 5.27% (inactive) in test [8].
For the compound `CCC1CCCCN1C(=O)Cn1c(C(=O)OC)cc2sc(Cl)cc21` (stereo not given), the viability in test [1] is 76.5%; in test [3], 76.5% (inactive); in test [4] it was 89.2% (inactive); in test [5] it was 71.4% (inactive); in test [6] (setting [9]), 88.4%; in test [6] (setting [10]) it was 71.4%. In addition, the Her2 level in test [2] is 103% (inactive). In test [6] (H69AR cells + 2 uM doxorubicin), the differential viability (reversal) is -17% (inactive). In addition, the values for the inhibition in test [7] and in test [8] were -0.64% (inactive) and -0.67% (inactive), respectively.
In the case of `c1cncc(-c2nnc3sc(-c4ccco4)nn23)c1`, the viability is 118% in test [1]; 118% (inactive) in test [3]; 99.5% (inactive) in test [4]; 91.5% (inactive) in test [5]; 98.3% in test [6] (setting [9]); 91.5% in test [6] (setting [10]). Further, in test [2], the Her2 level is 106% (inactive). Besides, the differential viability (reversal) in test [6] (H69AR cells + 2 uM doxorubicin) is -6.86% (inactive). In addition, the inhibition was -5.39% (inactive) in test [7] and 4.68% (inactive) in test [8].
With `Cc1cc(NC(=O)CSc2nccn2-c2ccc(F)cc2)no1`, the viability is 85.5% in test [1]; 85.5% (inactive) in test [3]; 83.4% (inactive) in test [4]; 104% (inactive) in test [5]; 88.4% in test [6] (setting [9]); 104% in test [6] (setting [10]). Also, the Her2 level in test [2] was 81.5% (inactive). For the same compound, the differential viability (reversal) in test [6] (H69AR cells + 2 uM doxorubicin) is 15.8% (inactive). Besides, the inhibition in test [7] is -2.99% (inactive); in test [8], -3.17% (inactive).
Consider `O=C(CSc1ncccn1)NCc1ccccc1`, for which the viability in test [1] is 94%; in test [3], 94% (inactive); in test [4], 106% (inactive); in test [5], 105% (inactive); in test [6] (setting [9]) it was 100%; in test [6] (setting [10]) it was 105%. Besides, the Her2 level in test [2] is 112% (inactive). Further, the differential viability (reversal) in test [6] (H69AR cells + 2 uM doxorubicin) was 5.14% (inactive). For the same compound, the figures for the inhibition in test [7] and in test [8] were 4.4% (inactive) and -8.71% (inactive), respectively.
As for `CN(C)c1cccc2c(S(=O)(=O)Nc3ccccn3)cccc12`, the viability in test [1] was 96.5%; in test [3], 96.5% (inactive); in test [4] it was 109% (inactive); in test [5] it was 101% (inactive); in test [6] (setting [9]), 98.7%; in test [6] (setting [10]), 101%. In test [2], the Her2 level was 95.5% (inactive). In addition, the differential viability (reversal) in test [6] (H69AR cells + 2 uM doxorubicin) is 2.54% (inactive). Further, the inhibition is -6.8% (inactive) in test [7] and 1.43% (inactive) in test [8].
Take `CCOC(=O)c1cc2n(n1)C(C(F)(F)C(F)(F)F)CC(C)N2` (stereo not given): the viability in test [1] was 92%; in test [3], 92% (inactive); in test [4], 105% (inactive); in test [5] it was 97.3% (inactive); in test [6] (setting [9]), 93%; in test [6] (setting [10]), 97.3%. Further, the Her2 level in test [2] is 93.5% (inactive). Also, the differential viability (reversal) in test [6] (H69AR cells + 2 uM doxorubicin) is 4.36% (inactive). The inhibition was -3.73% (inactive) in test [7] and -0.32% (inactive) in test [8].
Turning to `CCCc1nnc(NC(=O)CCC(=O)N2CCN(CCOc3ccc(C)cc3)CC2)s1`, the viability in test [1] was 93.5%; in test [3], 93.5% (inactive); in test [4] it was 92% (inactive); in test [5] it was 93.2% (inactive); in test [6] (setting [9]) it was 99.4%; in test [6] (setting [10]), 93.2%. Also, the Her2 level in test [2] was 74% (inactive). Further, in test [6] (H69AR cells + 2 uM doxorubicin), the differential viability (reversal) was -6.29% (inactive). The inhibition in test [7] was -4.03% (inactive); in test [8] it was -2.83% (inactive).
Regarding `CCN(CC)C(=O)Cn1c(=O)n(Cc2ccccc2Cl)c2c1c(=O)n(C)c(=O)n2C`, the viability in test [1] was 98%; in test [3], 98% (inactive); in test [4], 98.6% (inactive); in test [5], 93.7% (inactive); in test [6] (setting [9]), 89.5%; in test [6] (setting [10]), 93.7%. The Her2 level in test [2] is 100% (inactive). In addition, in test [6] (H69AR cells + 2 uM doxorubicin), the differential viability (reversal) is 4.23% (inactive). In addition, the inhibition in test [7] is -0.93% (inactive); in test [8] it was -4.13% (inactive).
In the case of `COc1cc(OC)cc(-c2nc3cc(C)ccc3o2)c1`, the viability in test [1] was 95.5%; in test [3], 95.5% (inactive); in test [4] it was 62.8% (inactive); in test [5], 73% (inactive); in test [6] (setting [9]) it was 75.8%; in test [6] (setting [10]), 73%. The Her2 level in test [2] is 70.5% (inactive). Also, the differential viability (reversal) in test [6] (H69AR cells + 2 uM doxorubicin) is -2.79% (inactive). In addition, the inhibition was -3.16% (inactive) in test [7] and -4.52% (inactive) in test [8].
Turning to `CCOC(=O)c1nnn(-c2nonc2N)c1CN1CCc2ccccc2C1`, the viability in test [1] was 102%; in test [3] it was 102% (inactive); in test [4], 96.4% (inactive); in test [5] it was 91.7% (inactive); in test [6] (setting [9]) it was 91.7%; in test [6] (setting [10]), 91.7%. Moreover, the Her2 level in test [2] was 93% (inactive). Also, in test [6] (H69AR cells + 2 uM doxorubicin), the differential viability (reversal) is -0.015% (inactive). Moreover, the inhibition in test [7] was -0.13% (inactive); in test [8], -3.02% (inactive).
As for `CCN(CC)S(=O)(=O)c1ccc2c(c1)c(=O)c(C(=O)NCCOC)cn2C`, the viability in test [1] was 88.5%; in test [3], 88.5% (inactive); in test [4], 101% (inactive); in test [5], 83.1% (inactive); in test [6] (setting [9]), 95.6%; in test [6] (setting [10]), 83.1%. In test [2], the Her2 level was 99.5% (inactive). Also, in test [6] (H69AR cells + 2 uM doxorubicin), the differential viability (reversal) is -12.5% (inactive). Also, the inhibition in test [7] was -5.95% (inactive); in test [8], -5.5% (inactive).
As to `CCCCCC(=O)N1CC2(CC)CN(C(=O)CCCCC)CC(CC)(C1)C2=O`, the viability in test [1] was 89%; in test [3], 89% (inactive); in test [4], 91.7% (inactive); in test [5], 83.3% (inactive); in test [6] (setting [9]), 89.7%; in test [6] (setting [10]), 83.3%. Further, the Her2 level in test [2] is 124% (inactive). Besides, the differential viability (reversal) in test [6] (H69AR cells + 2 uM doxorubicin) is -6.35% (inactive). Also, the inhibition is 0.51% (inactive) in test [7] and -7.33% (inactive) in test [8].
For `CC(=O)Nc1sc2c(c1CN1CCN(c3ccccn3)CC1)CCCC2`, the viability in test [1] was 66%; in test [3], 66% (inactive); in test [4], 96% (inactive); in test [5], 95.4% (inactive); in test [6] (setting [9]), 83.3%; in test [6] (setting [10]), 95.4%. The Her2 level in test [2] is 85.5% (inactive). The differential viability (reversal) in test [6] (H69AR cells + 2 uM doxorubicin) was 12% (inactive). The inhibition is -2.53% (inactive) in test [7] and -10.5% (inactive) in test [8].
